Measured values taken from ChEMBL document CHEMBL1255300, “Pharmacodynamics of the antibacterial effect and emergence of resistance to tomopenem, formerly RO4908463/CS-023, in an in vitro pharmacokinetic model of Staphylococcus aureus infection” (Antimicrob Agents Chemother, 2008).
Values after ≈ are worked out from the molar mass of the structure shown. Active and inactive are the calls of the source. No cut-off for these calls is given here.

How the values were obtained:
Staphylococcus aureus [1] = assay: AUBKC (0 to 48 hrs) in methicillin-sensitive Staphylococcus aureus 5956 infected in in vitro pharmacokinetic model at 1500 mg, iv every 8 hrs using 10^6 CFU/ml inoculum; type: functional
How it was run: (§1)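 Single-compartment dilutional in vitro PK model at 37°C in 10% Mueller-Hinton broth, stirred, flow 132 ml/h. […] Inoculum 10^6 CFU/ml added 45 min before dosing, or 10^8 CFU/ml run overnight. Viable counts with β-lactamase neutralisation. AUBKC by log-linear trapezoidal rule, at least triplicate.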

Staphylococcus aureus [2] = assay: Antibacterial activity against methicillin-resistant Staphylococcus aureus 33921 infected in in vitro pharmacokinetic model assessed as reduction in viable count at 1500 mg, iv every 8 hrs measured after 24 hrs using 10^6 CFU/ml inoculum; type: functional
How it was run: (§2)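 Single-compartment dilutional in vitro PK model, 10% Mueller-Hinton broth, 37°C, stirred, dilution 132 ml/h. […] Inoculum 10^6 CFU/ml (added 45 min pre-dose) or 10^8 CFU/ml (run overnight). Viable counts by spiral plating, beta-lactamase neutralization, detection limit 10^2 CFU/ml. At least triplicate.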

Staphylococcus aureus [3] = assay: Antibacterial activity against methicillin-resistant Staphylococcus aureus 33829 by 10% MH broth method; type: functional
How it was run: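 MIC by CLSI broth dilution, or by broth dilution in 10% Mueller-Hinton broth at nondoubling dilutions.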

Staphylococcus aureus [4] = assay: Antibacterial activity against methicillin-resistant Staphylococcus aureus 33820 by 10% MH broth method; type: functional
How it was run: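 Broth dilution MIC per CLSI, run in 10% Mueller-Hinton broth at nondoubling dilutions.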

Staphylococcus aureus [5] = assay: T>MIC for 2-log drop in count in methicillin-sensitive Staphylococcus aureus 5956 in in vitro pharmacokinetic model after 24 hrs using 10^8 CFU/ml inoculum; type: functional
How it was run: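 Dose-ranging: 7–13 simulated regimens per strain giving T>MIC of 0–100% (MIC from 10% MHB), at 106 or 10^8 CFU/ml as stated.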

Staphylococcus aureus [6] = assay: T>MIC in methicillin-resistant Staphylococcus aureus 33820 infected in vitro pharmacokinetic model at 1500 mg, iv every 8 hrs; type: functional
Staphylococcus aureus [7] = assay: Antibacterial activity against methicillin-resistant Staphylococcus aureus 33815 infected in in vitro pharmacokinetic model assessed as time required to 99% killing at 1500 mg, iv every 8 hrs using 10^8 CFU/ml inoculum; type: functional
How it was run: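 T99 and T99.9 were taken as the times for the count to fall 99% or 99.9% from time 0, using serial viable counts over 48 h. Inoculum was 10^8 CFU/ml, grown overnight in the model before dosing.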

Staphylococcus aureus [8] = assay: Antibacterial activity against methicillin-sensitive Staphylococcus aureus 5956 infected in in vitro pharmacokinetic model assessed as time required to 99% killing at 750 mg, iv every 8 hrs using 10^6 CFU/ml inoculum; type: functional
Staphylococcus aureus [9] = assay: Antibacterial activity against methicillin-sensitive Staphylococcus aureus 5956 infected in in vitro pharmacokinetic model assessed as reduction in viable count at 750 mg, iv every 8 hrs measured after 36 hrs using 10^6 CFU/ml inoculum; type: functional
Staphylococcus aureus [10] = assay: Antibacterial activity against methicillin-resistant Staphylococcus aureus 33922 in in vitro pharmacokinetic model assessed as viable count at 4 times of MIC; type: functional
Staphylococcus aureus [11] = assay: T>MIC for 3-log drop in count in methicillin-resistant Staphylococcus aureus 33827 in in vitro pharmacokinetic model after 24 hrs using 10^6 CFU/ml inoculum; type: functional
Staphylococcus aureus [12] = assay: T>MIC for 3-log drop in count in methicillin-resistant Staphylococcus aureus 33820 in in vitro pharmacokinetic model after 24 hrs using 10^6 CFU/ml inoculum; type: functional
Staphylococcus aureus [13] = assay: Antibacterial activity against methicillin-sensitive Staphylococcus aureus 5956 infected in in vitro pharmacokinetic model assessed as reduction in viable count at 750 mg, iv every 8 hrs measured after 24 hrs using 10^6 CFU/ml inoculum; type: functional
Staphylococcus aureus [14] = assay: T>MIC for static effect in methicillin-resistant Staphylococcus aureus 33922 in in vitro pharmacokinetic model after 24 hrs using 10^6 CFU/ml inoculum; type: functional
Staphylococcus aureus [15] = assay: AUBKC (0 to 48 hrs) in methicillin-resistant Staphylococcus aureus 33922 infected in in vitro pharmacokinetic model at 1500 mg, iv every 8 hrs using 10^6 CFU/ml inoculum; type: functional; how it was run: as §1
Staphylococcus aureus [16] = assay: Antibacterial activity against methicillin-resistant Staphylococcus aureus 33815 infected in in vitro pharmacokinetic model assessed as reduction in viable count at 1500 mg, iv every 8 hrs measured after 48 hrs using 10^8 CFU/ml inoculum; type: functional
How it was run: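 PK model at 37°C in 10% MHB. […] A 0.5 McFarland suspension (1 ml) was added and the model run overnight to reach 10^8 CFU/ml before dosing. Counts were spiral-plated on nutrient agar with β-lactamase. Change in log CFU/ml was measured from time 0; at least triplicate.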

Staphylococcus aureus [17] = assay: AUBKC (0 to 24 hrs) in methicillin-resistant Staphylococcus aureus 33820 infected in in vitro pharmacokinetic model at 750 mg, iv every 8 hrs using 10^6 CFU/ml inoculum; type: functional; how it was run: as §1
Staphylococcus aureus [18] = assay: Antibacterial activity against methicillin-resistant Staphylococcus aureus 33921 infected in in vitro pharmacokinetic model assessed as reduction in viable count at 1500 mg, iv every 8 hrs measured after 48 hrs using 10^6 CFU/ml inoculum; type: functional; how it was run: as §2
Staphylococcus aureus [19] = assay: T>MIC for 4-log drop in count in methicillin-resistant Staphylococcus aureus 33815 in in vitro pharmacokinetic model after 24 hrs using 10^8 CFU/ml inoculum; type: functional
Staphylococcus aureus [20] = assay: T>MIC for static effect in methicillin-resistant Staphylococcus aureus 33820 in in vitro pharmacokinetic model after 24 hrs using 10^6 CFU/ml inoculum; type: functional
Staphylococcus aureus [21] = assay: Antibacterial activity against methicillin-resistant Staphylococcus aureus 33829 in in vitro pharmacokinetic model assessed as viable count at 2 times of MIC; type: functional
How it was run: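 Preexposure population analysis: time-zero model samples plated on nutrient agar without drug and with drug at multiples of the 10% broth MIC. Growth reported as log CFU/ml, detection limit 2 log10.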

Staphylococcus aureus [22] = assay: Antibacterial activity against methicillin-resistant Staphylococcus aureus 33922 infected in in vitro pharmacokinetic model assessed as time required to 99.9% killing at 750 mg, iv every 8 hrs using 10^8 CFU/ml inoculum; type: functional
Staphylococcus aureus [23] = assay: Antibacterial activity against methicillin-sensitive Staphylococcus aureus 5956 infected in in vitro pharmacokinetic model assessed as reduction in viable count at 1500 mg, iv every 8 hrs measured after 48 hrs using 10^6 CFU/ml inoculum; type: functional
Staphylococcus aureus [24] = assay: Antibacterial activity against methicillin-resistant Staphylococcus aureus 33827 by broth dilution method; type: functional
How it was run: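 Standard CLSI broth dilution MIC.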

Staphylococcus aureus [25] = assay: Antibacterial activity against methicillin-resistant Staphylococcus aureus 33827 assessed as viable count at 4 times of MIC after 24 hrs using 10^6 CFU/ml inoculum; type: functional, organism-based
Staphylococcus aureus [26] = assay: Antibacterial activity against methicillin-sensitive Staphylococcus aureus 5956 by 10% MH broth method; type: functional
How it was run: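 Broth dilution per CLSI, but in 10% Mueller-Hinton broth using nondoubling dilutions.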

Staphylococcus aureus [27] = assay: Antibacterial activity against methicillin-resistant Staphylococcus aureus 33827 infected in in vitro pharmacokinetic model assessed as reduction in viable count at 750 mg, iv every 8 hrs measured after 36 hrs using 10^8 CFU/ml inoculum; type: functional; how it was run: as §2

`C[C@@H](O)[C@H]1C(=O)N2C(C(=O)O)=C(S[C@H]3C[C@@H](C(=O)N4CC[C@H](NC(=O)CNC(=N)N)C4)N(C)C3)[C@H](C)[C@H]12` [TOMOPENEM] was tested, and the AUBC (Staphylococcus aureus [1]) was 22.7 log10CFU/ml.hr, the log10CFU/ml (Staphylococcus aureus [2]) was 4.2 and the MIC (Staphylococcus aureus [3]) was 0.5 µg/mL (≈ 0.93 µM). The MIC (Staphylococcus aureus [4]) was 6 µg/mL (≈ 11.2 µM), the “fT>MIC” value (Staphylococcus aureus [5]) was 7.4% and the “fT>MIC” value (Staphylococcus aureus [6]) was 98%. The Time (Staphylococcus aureus [7]) was 16 h, the Time (Staphylococcus aureus [8]) was 4 h and the log10CFU/ml (Staphylococcus aureus [9]) was 4.5. The log10CFU/ml (Staphylococcus aureus [10]) was 6, the “fT>MIC” value (Staphylococcus aureus [11]) was 43% and the “fT>MIC” value (Staphylococcus aureus [12]) was 20.4%. The log10CFU/ml (Staphylococcus aureus [13]) was 4.3, the “fT>MIC” value (Staphylococcus aureus [14]) was 1.3% and the AUBC (Staphylococcus aureus [15]) was 16.9 log10CFU/ml.hr. The log10CFU/ml (Staphylococcus aureus [16]) was 3.9, the AUBC (Staphylococcus aureus [17]) was 28.6 log10CFU/ml.hr and the log10CFU/ml (Staphylococcus aureus [18]) was 3.7. For the same compound, the “fT>MIC” value (Staphylococcus aureus [19]) was 6.5%, the “fT>MIC” value (Staphylococcus aureus [20]) was 5.9% and the log10CFU/ml (Staphylococcus aureus [21]) was 5.8. It also gave a Time (Staphylococcus aureus [22]) of 12 h, a log10CFU/ml (Staphylococcus aureus [23]) of 4.4 and an MIC (Staphylococcus aureus [24]) of 2 µg/mL (≈ 3.72 µM). The Activity (Staphylococcus aureus [25]) was “inactive”, the MIC (Staphylococcus aureus [26]) was 0.04 µg/mL (≈ 0.0744 µM) and the log10CFU/ml (Staphylococcus aureus [27]) was 5.
